Results from different studies.
Each line is one published result; the experiments were not run side by side.

SMILES	cell line	effect on	mode	method	time	setting	IC50
O=C(NO)c1ccc(Cn2cnc3c(Nc4cccc([N+](=O)[O-])c4)ncnc32)cc1	NB-4	cell growth or viability		MTT	72 h		0.58 µM
O=C(CSc1nc2ccccc2s1)N/N=C/c1ccc(OCC(=O)Nc2ccc([N+](=O)[O-])cc2)cc1	HEL 299	cell growth or viability		MTS	72 h		> 100 µM
C#Cc1cccc(Nc2ncnc3cc(OCCOC)c(OCCOC)cc23)c1	BGC-823	cell growth or viability		MTT	48 h		> 20 µM
OCc1ccc(-c2nn(Cc3cccnc3)c3ccccc23)o1	CC-LP-1	cell growth or viability		ATP luminescence			~46 µM
CN(C)CCNC(=O)c1cccn2c(=O)c3cc4ccccc4cc3nc12	SNU-449	cell growth or viability		imaging	72 h		36.3 µM
OCc1ccc(-c2nn(Cc3cccnc3)c3cccnc23)o1	CC-LP-1	cell growth or viability		ATP luminescence			> 46 µM
Cc1cc(NS(=O)(=O)c2ccc(NC(=O)/C(C#N)=C/c3ccc(N4CCCC4)cc3)cc2)no1	HSF	cell growth or viability		MTT	48 h		> 200 µM
COc1ncccc1Cn1nc(-c2ccc(CO)o2)c2ccccc21	CC-LP-1	cell growth or viability		ATP luminescence			> 46 µM
Cc1cc(NS(=O)(=O)c2ccc(NC(=O)/C(C#N)=C/c3cccnc3)cc2)no1	HSF	cell growth or viability		MTT	48 h		> 200 µM
COc1cc([C@@H]2c3cc4c(cc3[C@@H](O[C@@H]3O[C@@H]5CO[C@@H](C)O[C@H]5[C@H](O)[C@H]3O)[C@H]3COC(=O)[C@H]23)OCO4)cc(OC)c1O	HEL 299	cell growth or viability		MTS	72 h		> 10 µM
Nc1ccccc1NC(=O)c1ccc(Cn2cnc3c(Nc4ccc(Br)cc4F)ncnc32)cc1	HEL	cell growth or viability		MTT	72 h		17 µM
OCc1ccc(-c2nn(Cc3ccccn3)c3cccnc23)o1	CC-LP-1	cell growth or viability		ATP luminescence			> 46 µM
CN1CCC(NC2CCc3[nH]c4c(C(N)=O)ccc(-c5ccccc5Cl)c4c3C2)CC1 (centres unmarked)	BGC-823	cell growth or viability			96 h		0.018 µM
CN(C)c1cccc2c(S(=O)(=O)NCCCCN=C=S)cccc12	HDFa	cell growth or viability		MTT	24 h		28.4 µM
O=C(CSc1nc2ccccc2s1)N/N=C/c1ccc(OCC(=O)Nc2cccc(Br)c2)cc1	HEL 299	cell growth or viability		MTS	72 h		> 100 µM
O=C(NO)c1ccc(Cn2cnc3c(Nc4ccc(F)c(Cl)c4)ncnc32)cc1	NB-4	cell growth or viability		MTT	72 h		2.34 µM
NCc1ccc(-c2nn(Cc3ccncc3)c3ccccc23)o1	CC-LP-1	cell growth or viability		ATP luminescence			> 46 µM
Nc1ccccc1NC(=O)c1ccc(Cn2cnc3c(Nc4ccc(Cl)cc4)ncnc32)cc1	HEL	cell growth or viability		MTT	72 h		13 µM

SMILES	cell line	effect on	mode	method	time	setting	IC50
C(=N\Nc1cc(N/N=C/c2cccc3cccnc23)nc(-c2ccccc2)n1)/c1cccc2cccnc12	BGC-823	cell growth or viability		MTT	48 h		16.9 µM
Cc1nc(Nc2ncc(C(=O)Nc3c(C)cccc3Cl)s2)cc(N2CC[C@H](O)C2)n1	P3HR-1	cell growth or viability		ATP luminescence	72 h		> 10 µM
Cc1cc(NS(=O)(=O)c2ccc(NC(=O)/C(C#N)=C/c3ccc(N4CCOCC4)cc3)cc2)no1	HSF	cell growth or viability		MTT	48 h		> 200 µM
CNC(=O)c1cc(Oc2ccc(NC(=O)Nc3ccc(Cl)c(C(F)(F)F)c3)cc2)ccn1	BGC-823	cell growth or viability		MTT	48 h		6.08 µM
COc1cccc2c1C(=O)c1c(O)c3c(c(O)c1C2=O)C[C@@](O)(C(=O)CO)C[C@@H]3O[C@H]1C[C@H](N)[C@H](O)[C@H](C)O1	H69AR	cell growth or viability		MTT	75 h		22.5 µM
O=C(NO)c1ccc(Cn2cnc3c(Nc4ccc(Br)cc4F)ncnc32)cc1	HEL	cell growth or viability		MTT	72 h		2.46 µM
COc1cnccc1Cn1nc(-c2ccc(CO)o2)c2ccccc21	CC-LP-1	cell growth or viability		ATP luminescence			> 46 µM
Cc1cnc(CNC(=O)c2c(=O)c3ccc(N4CCCN(C)CC4)nc3n3c2sc2ccccc23)cn1	SNU-449	cell growth or viability		imaging	72 h		0.37 µM
O=C(NO)c1ccc(Cn2cnc3c(Nc4ccc(Cl)cc4)ncnc32)cc1	NB-4	cell growth or viability		MTT	72 h		0.41 µM
C(=N\Nc1cc(N/N=C/c2cccc3cccnc23)ncn1)/c1cccc2cccnc12	BGC-823	cell growth or viability		MTT	48 h		26.8 µM
OCc1ccc(-c2nn(Cc3ccccn3)c3ccccc23)o1	CC-LP-1	cell growth or viability		ATP luminescence			> 46 µM
COc1ccc(Nc2ncnc3c2ncn3Cc2ccc(C(=O)NO)cc2)cc1	NB-4	cell growth or viability		MTT	72 h		0.87 µM
COC(=O)c1cc(C(C)=NNc2nc(-c3ccc4c(c3)OCCCO4)cs2)ccc1O	HSF	cell growth or viability		MTT	96 h		231 µM
CCC(=CCc1c(O)cc2c(c1O)C(=O)C[C@H](c1ccccc1O)O2)CC	HeLa	cell growth or viability		MTT	48 h		37.4 µM
COc1ccc(Nc2ncnc3c2ncn3Cc2ccc(C(=O)Nc3ccccc3N)cc2)cc1	HEL	cell growth or viability		MTT	72 h		16.8 µM
Cc1cc2c(C(N)=O)cccc2n1-c1nc2c(c(NCc3ccccc3)n1)CCCN2	KMS-11	cell growth or viability			72 h		1.3 µM
O=C(NS(=O)(=O)c1ccc(C(F)(F)F)cc1)c1cc2ccccc2n1Cc1ccc(Br)c2ccccc12	mouse BMDM	IL-1β release	inhibitor	ELISA		LPS-stimulated	7.28 µM
